Experimental data from ChEMBL document CHEMBL1137076, “New arylpiperazine 5-HT(1A) receptor ligands containing the pyrimido[2,1-f]purine fragment: synthesis, in vitro, and in vivo pharmacological evaluation” (J Med Chem, 2004).
Where “and” joins values, the source holds several entries; their conditions need not be identical. Equal values may be shown once.

How the values were obtained:
[1] = molecular target: T1, 5-hydroxytryptamine receptor 1A (Rattus norvegicus, UniProt P19327); assay: Ability to bind to central serotonin 5-hydroxytryptamine 1A receptor in vitro in hippocampus of the rat brain using [3H]8-OH-DPAT radioligand; format: tissue-based
T1 sequence (P19327 whole entry): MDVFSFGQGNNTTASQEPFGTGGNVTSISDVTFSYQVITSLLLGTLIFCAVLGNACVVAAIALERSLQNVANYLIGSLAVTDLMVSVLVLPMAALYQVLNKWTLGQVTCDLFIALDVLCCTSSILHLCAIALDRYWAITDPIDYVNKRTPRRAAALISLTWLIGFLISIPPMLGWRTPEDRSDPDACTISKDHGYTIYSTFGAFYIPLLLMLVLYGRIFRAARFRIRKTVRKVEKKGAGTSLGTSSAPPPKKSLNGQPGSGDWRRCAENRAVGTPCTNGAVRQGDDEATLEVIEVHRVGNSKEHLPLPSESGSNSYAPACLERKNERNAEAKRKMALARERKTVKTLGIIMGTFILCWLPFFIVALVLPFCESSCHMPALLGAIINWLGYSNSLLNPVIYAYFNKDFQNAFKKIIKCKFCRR
In short: (§1)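 Competition binding in rat brain tissue: hippocampus with [3H]-8-OH-DPAT (5-HT1A); cortex with [3H]-ketanserin (5-HT2A) or [3H]-prazosin (α1). Ki from at least three experiments using 10–14 concentrations (10⁻¹⁰–10⁻⁵ M), each in triplicate.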

[2] = molecular target: 5-hydroxytryptamine receptor 2A (Rattus norvegicus, UniProt P14842); assay: Ability to bind to central serotonin 5-hydroxytryptamine 2A receptor in vitro in cortex of the rat brain using [3H]ketanserin radioligand; format: tissue-based; in short: as §1
Sequence of 5-hydroxytryptamine receptor 2A (P14842 whole entry): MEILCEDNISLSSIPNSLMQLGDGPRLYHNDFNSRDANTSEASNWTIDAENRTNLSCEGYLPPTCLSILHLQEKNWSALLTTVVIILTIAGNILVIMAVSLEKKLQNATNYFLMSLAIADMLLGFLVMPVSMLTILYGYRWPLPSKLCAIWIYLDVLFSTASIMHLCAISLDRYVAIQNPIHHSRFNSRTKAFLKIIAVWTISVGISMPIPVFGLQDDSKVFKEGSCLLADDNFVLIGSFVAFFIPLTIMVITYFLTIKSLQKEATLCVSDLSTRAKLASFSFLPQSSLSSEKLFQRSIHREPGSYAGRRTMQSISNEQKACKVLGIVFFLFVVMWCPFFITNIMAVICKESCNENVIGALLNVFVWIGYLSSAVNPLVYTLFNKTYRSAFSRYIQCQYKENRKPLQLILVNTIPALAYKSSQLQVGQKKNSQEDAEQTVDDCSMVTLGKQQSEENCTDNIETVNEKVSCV

Rattus norvegicus [3] = assay: Effect of Compound administered 60 min before the test in the conflict drinking test in rat (n = 8 rats/group) at 2.5 mg/kg; format: functional
In short: (§2)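 Male Wistar rats (250-300 g), compound suspended in 1% aqueous Tween 80, given ip (2 mL/kg) 60 min before test. Rats adapted 10 min to chamber, water-deprived 24 h, readapted 10 min with bottle, 30 min home-cage drinking, deprived another 24 h. After 30 s free drinking, licks punished by 0.5 mA shock; shocks accepted in 5 min counted. n=8/group; ANOVA with Dunnett test.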

Rattus norvegicus [4] = assay: Effect of Compound administered 60 min before the test in the conflict drinking test in rat (n = 8 rats/group) at 5 mg/kg; format: functional; in short: as §2
Rattus norvegicus [5] = assay: Effect of compound administered 60 min before the test in the forced swimming test in Rat (8 rats per group) at 20 mg/kg; format: functional
In short: (§3)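 Male Wistar rats, n=8/group; forced swim per Porsolt: 15 min pretest in cylinders with 15 cm water at 25 °C, retest 24 h later; total immobility over 5 min. Drug ip 60 min before test; imipramine in saline, test compound suspended in 1% Tween 80; Dunnett test vs vehicle.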

Rattus norvegicus [6] = assay: Effect of compound administered 60 min before the test in the forced swimming test in Rat (8 rats per group) at 40 mg/kg; format: functional; in short: as §3
Rattus norvegicus [7] = assay: Effect of compound administered 60 min before the test in the forced swimming test in Rat (8 rats per group) at 30 mg/kg; format: functional; in short: as §3
[8] = molecular target: 5-hydroxytryptamine receptor 2A (Mus musculus) (UniProt P35363); assay: The ability to antagonize head twitches in mice, observed after administration of (+/-)- DOI, was used to evaluate 5-HT2A receptor antagonistic property; Antagonist; format: functional, organism-based; conditions: filed as antagonist
Sequence of 5-hydroxytryptamine receptor 2A (Mus musculus) (P35363 whole entry): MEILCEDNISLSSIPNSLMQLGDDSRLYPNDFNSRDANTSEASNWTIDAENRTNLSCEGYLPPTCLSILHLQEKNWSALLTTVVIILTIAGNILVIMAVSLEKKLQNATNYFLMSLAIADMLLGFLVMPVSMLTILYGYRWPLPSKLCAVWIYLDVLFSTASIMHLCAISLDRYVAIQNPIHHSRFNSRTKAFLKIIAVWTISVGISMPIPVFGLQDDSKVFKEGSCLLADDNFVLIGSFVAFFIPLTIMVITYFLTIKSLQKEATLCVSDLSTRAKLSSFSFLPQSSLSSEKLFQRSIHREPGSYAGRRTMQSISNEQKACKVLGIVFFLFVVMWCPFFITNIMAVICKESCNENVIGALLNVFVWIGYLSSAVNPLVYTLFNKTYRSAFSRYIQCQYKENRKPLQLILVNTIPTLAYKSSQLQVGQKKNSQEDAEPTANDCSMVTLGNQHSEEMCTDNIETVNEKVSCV
In short: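 Male Albino Swiss mice habituated 20 min in glass cages; compounds ip (1% Tween 80) 60 min before (±)-DOI 2.5 mg/kg; head twitches counted for 20 min after DOI. ID50 by Litchfield-Wilcoxon.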

[9] = molecular target: T2, 5-hydroxytryptamine receptor 1A (Mus musculus) (UniProt Q64264); assay: The hypothermia produced in mice was regarded as a measure of presynaptic 5-HT1A receptor agonistic activity; Agonist; format: functional; conditions: filed as agonist
T2 sequence (whole entry): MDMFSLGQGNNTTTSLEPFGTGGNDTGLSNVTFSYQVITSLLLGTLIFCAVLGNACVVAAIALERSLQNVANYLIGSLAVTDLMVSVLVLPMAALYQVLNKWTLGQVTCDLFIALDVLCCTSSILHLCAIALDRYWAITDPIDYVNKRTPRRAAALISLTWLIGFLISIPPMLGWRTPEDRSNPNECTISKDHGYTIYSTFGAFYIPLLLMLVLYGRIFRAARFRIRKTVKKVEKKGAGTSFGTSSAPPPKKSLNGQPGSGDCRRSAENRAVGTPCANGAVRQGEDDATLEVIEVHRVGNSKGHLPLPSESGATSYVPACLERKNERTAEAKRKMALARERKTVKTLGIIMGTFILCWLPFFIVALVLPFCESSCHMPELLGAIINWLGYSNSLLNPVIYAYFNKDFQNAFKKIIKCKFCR

D(2) dopamine receptor = D(2) dopamine receptor (Rattus norvegicus, UniProt P61169); assay: Ability to bind to Dopamine receptor D2 in vitro in rat sriatal membranes using [3H]spiperone radioligand; format: cell membranes
Sequence of D(2) dopamine receptor (P61169 whole entry): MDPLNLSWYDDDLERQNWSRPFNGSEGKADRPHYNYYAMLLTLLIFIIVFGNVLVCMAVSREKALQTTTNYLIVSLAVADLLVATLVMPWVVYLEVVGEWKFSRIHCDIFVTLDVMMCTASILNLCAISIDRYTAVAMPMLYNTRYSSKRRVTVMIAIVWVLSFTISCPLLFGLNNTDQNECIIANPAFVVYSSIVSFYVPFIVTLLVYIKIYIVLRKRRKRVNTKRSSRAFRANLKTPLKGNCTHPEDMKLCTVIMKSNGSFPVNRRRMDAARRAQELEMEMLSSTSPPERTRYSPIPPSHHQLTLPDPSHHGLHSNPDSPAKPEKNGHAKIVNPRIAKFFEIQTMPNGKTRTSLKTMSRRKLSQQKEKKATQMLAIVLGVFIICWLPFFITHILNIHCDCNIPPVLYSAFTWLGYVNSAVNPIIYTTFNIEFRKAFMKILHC
In short: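 Rat striatal membranes with [3H]spiperone; ketanserin 50 nM in buffer to block 5-HT2A binding; nonspecific binding with (±)-butaclamol 5 μM; 50 mM potassium phosphate pH 7.4; 37 °C, 30 min; vacuum filtration onto glass fiber, scintillation counting. Ki via Cheng-Prusoff from ≥3 experiments, 10 concentrations in triplicate.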

[10] = molecular target: T3, Adrenergic receptor alpha-1 (Rattus norvegicus, UniProt P15823+P23944+P43140); assay: Ability to bind to alpha-1 adrenergic receptor in vitro in cortex of the rat brain using [3H]prazosin radioligand; format: tissue-based; in short: as §1
T3 sequence (P15823 whole entry): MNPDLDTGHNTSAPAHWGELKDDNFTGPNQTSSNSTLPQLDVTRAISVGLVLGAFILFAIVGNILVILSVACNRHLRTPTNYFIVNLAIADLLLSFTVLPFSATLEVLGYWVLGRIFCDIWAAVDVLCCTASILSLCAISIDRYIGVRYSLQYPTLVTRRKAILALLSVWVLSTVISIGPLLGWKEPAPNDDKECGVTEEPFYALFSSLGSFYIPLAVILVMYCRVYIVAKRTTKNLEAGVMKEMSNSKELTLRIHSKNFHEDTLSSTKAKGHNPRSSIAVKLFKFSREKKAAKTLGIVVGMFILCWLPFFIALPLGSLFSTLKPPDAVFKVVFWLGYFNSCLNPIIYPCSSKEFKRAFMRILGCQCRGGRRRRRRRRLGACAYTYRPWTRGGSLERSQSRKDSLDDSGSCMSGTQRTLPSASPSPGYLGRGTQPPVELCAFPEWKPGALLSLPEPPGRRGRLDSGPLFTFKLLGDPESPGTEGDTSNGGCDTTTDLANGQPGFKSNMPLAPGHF
T3 sequence (P23944 whole entry): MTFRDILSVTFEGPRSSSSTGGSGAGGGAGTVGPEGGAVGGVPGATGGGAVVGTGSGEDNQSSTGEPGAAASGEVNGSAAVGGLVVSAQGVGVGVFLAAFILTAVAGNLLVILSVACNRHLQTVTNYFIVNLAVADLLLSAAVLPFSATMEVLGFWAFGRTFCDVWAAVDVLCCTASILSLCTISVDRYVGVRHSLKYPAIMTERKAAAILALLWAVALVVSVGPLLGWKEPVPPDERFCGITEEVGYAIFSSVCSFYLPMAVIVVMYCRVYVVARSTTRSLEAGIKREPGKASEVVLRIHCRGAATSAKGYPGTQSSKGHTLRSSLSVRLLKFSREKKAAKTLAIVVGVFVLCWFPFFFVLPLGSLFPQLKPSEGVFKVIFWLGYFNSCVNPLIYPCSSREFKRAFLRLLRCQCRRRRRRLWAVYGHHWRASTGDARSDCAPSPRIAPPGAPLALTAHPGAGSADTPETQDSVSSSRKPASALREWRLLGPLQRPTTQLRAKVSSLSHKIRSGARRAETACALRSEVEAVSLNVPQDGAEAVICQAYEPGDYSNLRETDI
T3 sequence (P43140 whole entry): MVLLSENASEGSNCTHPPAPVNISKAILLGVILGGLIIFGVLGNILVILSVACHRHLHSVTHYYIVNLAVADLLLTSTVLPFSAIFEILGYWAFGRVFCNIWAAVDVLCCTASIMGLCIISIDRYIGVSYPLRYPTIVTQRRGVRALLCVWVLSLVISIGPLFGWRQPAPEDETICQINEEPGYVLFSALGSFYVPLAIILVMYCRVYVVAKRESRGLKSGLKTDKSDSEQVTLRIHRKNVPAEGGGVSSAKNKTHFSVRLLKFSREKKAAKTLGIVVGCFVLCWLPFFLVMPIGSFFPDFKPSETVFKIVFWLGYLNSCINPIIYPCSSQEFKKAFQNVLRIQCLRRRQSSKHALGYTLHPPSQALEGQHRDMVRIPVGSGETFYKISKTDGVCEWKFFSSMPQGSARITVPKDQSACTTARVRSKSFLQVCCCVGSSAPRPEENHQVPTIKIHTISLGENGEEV

[11] = molecular target: 5-hydroxytryptamine receptor 1A (Rattus norvegicus) (UniProt P19327); assay: Ability inhibit symptoms induced by 8-OH-DPAT was regarded as postsynaptic 5-HT1A receptor antagonistic activity; Antagonist; conditions: filed as antagonist
Mus musculus = species: Mus musculus; assay: Ability to inhibit 8-OH-DPAT-induced hypothermia was taken as a measure of presynaptic antagonistic activity; Antagonist; format: functional, organism-based; conditions: filed as antagonist
Rattus norvegicus [12] = assay: Effect of compound administered 60 min before the test in the forced swimming test in Rat (8 rats per group) at 5 mg/kg; format: functional; in short: as §3
Rattus norvegicus [13] = assay: Effect of compound administered 60 min before the test in the forced swimming test in Rat (8 rats per group) at 10 mg/kg; format: functional; in short: as §3

Compound | Ki [1] | Ki [2] | Functional profile [9] | Ki (D(2) dopamine receptor) | Ki [10] | Functional profile [11] | also measured
Cn1c(=O)c2c(nc3n(CCCN4CCN(c5ccccc5)CC4)c(=O)ccn23)n(C)c1=O | 25 nM | 4680 nM |  |  |  |  | 
CN1C(=O)CN=C(c2ccccc2)c2cc(Cl)ccc21 [DIAZEPAM] |  |  |  |  |  |  | Effect (Rattus norvegicus [3]): 306.5% and 685.7%; No. of shocks accepted/5 min (Rattus norvegicus [3]): 23.6 and 52.8; Effect (Rattus norvegicus [4]): 533.8%; No. of shocks accepted/5 min (Rattus norvegicus [4]): 41.1
Cn1c(=O)c2c(nc3n2CCCN3CCCCN2CCN(c3ccccc3)CC2)n(C)c1=O | 2.1 nM | 243 nM |  |  |  |  | 
COc1ccccc1N1CCN(CCCN2CCCn3c2nc2c3c(=O)n(C)c(=O)n2C)CC1 | 17.2 nM | 562 nM |  |  |  |  | 
CN(C)CCCN1c2ccccc2CCc2ccccc21 [IMIPRAMINE] |  |  |  |  |  |  | Effect (Rattus norvegicus [5]): 81.9%; Immobility time (Rattus norvegicus [5]): 155 s; Effect (Rattus norvegicus [6]): 52.7%; Immobility time (Rattus norvegicus [6]): 99.7 s; Effect (Rattus norvegicus [7]): 63.3%; Immobility time (Rattus norvegicus [7]): 120.4 s
Cn1c(=O)c2c(nc3nc(NCCCN4CCN(c5cccc(Cl)c5)CC4)c(Br)cn32)n(C)c1=O | 49 nM | 85 nM | Agonist | 264 nM | 46 nM | Antagonist | Functional profile [8]: Antagonist
Cn1c(=O)c2c(nc3nc(NCCN4CCN(c5cccc(Cl)c5)CC4)ccn32)n(C)c1=O | 23 nM | 234 nM | Agonist | 182 nM | 29 nM | Antagonist | 
Cn1c(=O)c2c(nc3nc(NCCN4CCN(c5ccccc5)CC4)c(Br)cn32)n(C)c1=O | 87 nM | 440 nM |  | 1240 nM |  | Antagonist | 
COc1ccccc1N1CCN(CCCn2c(=O)ccn3c4c(=O)n(C)c(=O)n(C)c4nc23)CC1 | 10.4 nM | 3880 nM |  |  |  |  | 
Cn1c(=O)c2c(nc3nc(NCCCN4CCN(c5ccccc5)CC4)ccn32)n(C)c1=O | 19 nM | 72 nM |  | 430 nM | 25 nM | Antagonist | Functional profile [8]: Antagonist; Functional profile (Mus musculus): Antagonist
COc1ccccc1N1CCN(CCNc2ccn3c(n2)nc2c3c(=O)n(C)c(=O)n2C)CC1 | 1.1 nM | 246 nM |  | 1330 nM | 58 nM | Antagonist | Functional profile (Mus musculus): Antagonist
Cn1c(=O)c2c(nc3nc(NCCN4CCN(c5cccc(Cl)c5)CC4)c(Br)cn32)n(C)c1=O | 68 nM | 64 nM |  | 165 nM |  | Antagonist | Functional profile [8]: Antagonist
COc1ccccc1N1CCN(CCCNc2ccn3c(n2)nc2c3c(=O)n(C)c(=O)n2C)CC1 | 34 nM | 835 nM |  | 1170 nM | 33 nM | Antagonist | 
Cn1c(=O)c2c(nc3nc(NCCCN4CCN(c5cccc(Cl)c5)CC4)ccn32)n(C)c1=O | 46 nM | 56 nM | Agonist | 94 nM | 21 nM | Antagonist | Functional profile [8]: Antagonist
COc1ccccc1N1CCN(CCCNc2nc3nc4c(c(=O)n(C)c(=O)n4C)n3cc2Br)CC1 | 36 nM | 880 nM | Agonist | 325 nM | 38 nM | Antagonist | 
Cn1c(=O)c2c(nc3nc(NCCCN4CCN(c5ccccc5)CC4)c(Br)cn32)n(C)c1=O | 11 nM | 297 nM | Agonist | 414 nM | 11 nM |  | Effect (Rattus norvegicus [4]): 491.9%; No. of shocks accepted/5 min (Rattus norvegicus [4]): 36.4; Effect (Rattus norvegicus [5]): 69.6%; Immobility time (Rattus norvegicus [5]): 165.6 s; Effect (Rattus norvegicus [12]): 73.1%; Immobility time (Rattus norvegicus [12]): 173.9 s; Effect (Rattus norvegicus [13]): 64.4%; Immobility time (Rattus norvegicus [13]): 153.1 s
COc1ccccc1N1CCN(CCNc2nc3nc4c(c(=O)n(C)c(=O)n4C)n3cc2Br)CC1 | 62 nM | 86 nM | Agonist | 226 nM | 62 nM | Antagonist | 
